Assay results taken from ChEMBL document CHEMBL4304834, “3-Amino-chromanes and Tetrahydroquinolines as Selective 5-HT2B, 5-HT7, or σ1 Receptor Ligands” (ACS Med Chem Lett, 2019).

How the values were obtained:
Type in all cases: cell-based
D(3) dopamine receptor = D(3) dopamine receptor (Homo sapiens, UniProt P35462); experiment: Displacement of [3H]-N-methylspiperone from human recombinant dopamine D3 receptor expressed in HEKT cells after 90 mins by microbeta scintillation counting method
In short: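 Radioligand binding run by the NIMH Psychoactive Drug Screening Program. Otherwise Ki comes from sigmoidal curve fits of triplicate measurements in a single experiment, or is averaged over repeated experiments each run in triplicate.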

D(1B) dopamine receptor = D(1B) dopamine receptor (Homo sapiens, UniProt P21918); experiment: Displacement of [3H]-SCH23390 from human recombinant dopamine D5 receptor expressed in HEKT cells after 90 mins by microbeta scintillation counting method
In short: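 Radioligand binding was run by the NIMH Psychoactive Drug Screening Program. Compounds were first screened at 10 μM. Those giving ≥50% binding were taken to full competition curves. Ki is reported as pKi from a sigmoidal curve fit of triplicate measurements in a single experiment; the error is the curve-fit error.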

[1] = molecular target: Sigma non-opioid intracellular receptor 1 (Homo sapiens, UniProt Q99720); experiment: Displacement of [3H]-Pentazocine from human recombinant sigma1 receptor expressed in HEKT cells after 90 mins by microbeta scintillation counting method
[2] = molecular target: T1, Alpha-1B adrenergic receptor (Homo sapiens) (UniProt P35368); experiment: Displacement of [3H]-Prazosin from human recombinant adrenergic Alpha1B receptor expressed in HEKT cells at 10 uM after 90 mins by microbeta scintillation counting method relative to control
T1 sequence (whole entry): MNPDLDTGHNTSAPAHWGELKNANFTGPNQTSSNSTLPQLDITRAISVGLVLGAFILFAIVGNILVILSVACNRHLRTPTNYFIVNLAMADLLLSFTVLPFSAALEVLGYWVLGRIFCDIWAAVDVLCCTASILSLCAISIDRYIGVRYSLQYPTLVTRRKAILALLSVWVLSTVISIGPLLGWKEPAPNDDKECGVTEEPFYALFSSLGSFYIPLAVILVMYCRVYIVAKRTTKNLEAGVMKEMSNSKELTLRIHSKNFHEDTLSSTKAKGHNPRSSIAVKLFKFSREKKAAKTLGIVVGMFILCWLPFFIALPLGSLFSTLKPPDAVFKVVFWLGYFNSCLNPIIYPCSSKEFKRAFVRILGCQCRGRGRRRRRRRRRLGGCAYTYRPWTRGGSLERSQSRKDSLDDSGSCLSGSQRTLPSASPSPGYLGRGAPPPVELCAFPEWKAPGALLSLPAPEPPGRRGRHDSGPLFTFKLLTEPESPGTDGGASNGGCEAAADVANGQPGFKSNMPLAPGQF

[3] = molecular target: T2, Alpha-1D adrenergic receptor (Homo sapiens) (UniProt P25100); experiment: Displacement of [3H]-Prazosin from human recombinant adrenergic Alpha1D receptor expressed in cells at 10 uM after 90 mins by microbeta scintillation counting method relative to control
T2 sequence (whole entry): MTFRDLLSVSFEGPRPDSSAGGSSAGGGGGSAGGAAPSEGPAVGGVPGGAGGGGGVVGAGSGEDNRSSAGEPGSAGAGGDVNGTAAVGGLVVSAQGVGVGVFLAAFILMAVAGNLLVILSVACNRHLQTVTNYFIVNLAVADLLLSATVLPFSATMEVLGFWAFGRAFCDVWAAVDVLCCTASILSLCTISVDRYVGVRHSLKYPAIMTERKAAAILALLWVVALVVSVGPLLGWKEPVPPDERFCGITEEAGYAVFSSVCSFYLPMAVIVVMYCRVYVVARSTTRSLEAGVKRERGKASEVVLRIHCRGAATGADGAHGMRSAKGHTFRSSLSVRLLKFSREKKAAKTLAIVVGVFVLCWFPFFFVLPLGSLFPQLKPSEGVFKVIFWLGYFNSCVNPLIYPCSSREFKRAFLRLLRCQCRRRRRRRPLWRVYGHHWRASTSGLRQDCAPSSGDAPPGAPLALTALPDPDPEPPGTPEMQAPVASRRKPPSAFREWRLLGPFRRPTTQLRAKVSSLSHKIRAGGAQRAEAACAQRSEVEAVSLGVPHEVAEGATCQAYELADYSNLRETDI

[4] = molecular target: Beta-3 adrenergic receptor (Homo sapiens, UniProt P13945); experiment: Displacement of [3H]-CGP12177 from human recombinant adrenergic Beta3 receptor expressed in Flp-In HEK cells at 10 uM after 90 mins by microbeta scintillation counting method relative to control
In short: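 Radioligand binding run by the NIMH Psychoactive Drug Screening Program. […] Otherwise Ki comes from sigmoidal curve fits of triplicate measurements in a single experiment, or is averaged over repeated experiments each run in triplicate.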

[5] = molecular target: T3, Muscarinic acetylcholine receptor M1 (Homo sapiens) (UniProt P11229); experiment: Displacement of [3H]-QNB/[3H]-NMS from human recombinant Muscarinic acetylcholine M1 receptor expressed in stable CHO cells at 10 uM after 90 mins by microbeta scintillation counting method relative to control
T3 sequence (whole entry): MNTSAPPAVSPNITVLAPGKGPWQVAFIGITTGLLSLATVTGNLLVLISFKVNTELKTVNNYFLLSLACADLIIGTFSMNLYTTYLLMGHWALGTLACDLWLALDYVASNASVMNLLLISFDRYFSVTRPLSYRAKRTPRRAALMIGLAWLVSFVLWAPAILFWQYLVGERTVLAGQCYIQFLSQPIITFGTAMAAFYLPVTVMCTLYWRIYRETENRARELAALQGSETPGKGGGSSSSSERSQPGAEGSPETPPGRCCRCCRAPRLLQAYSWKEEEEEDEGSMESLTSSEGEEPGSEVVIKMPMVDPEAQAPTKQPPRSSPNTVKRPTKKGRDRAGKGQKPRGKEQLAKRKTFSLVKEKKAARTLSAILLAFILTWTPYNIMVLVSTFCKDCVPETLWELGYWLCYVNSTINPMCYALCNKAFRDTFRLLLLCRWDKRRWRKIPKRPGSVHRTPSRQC

[6] = molecular target: Muscarinic acetylcholine receptor M3 (Homo sapiens, UniProt P20309); experiment: Displacement of [3H]-QNB/[3H]-NMS from human recombinant Muscarinic acetylcholine M3 receptor expressed in stable CHO cells at 10 uM after 90 mins by microbeta scintillation counting method relative to control
Chain of Muscarinic acetylcholine receptor M3 (P20309 whole entry, looked up): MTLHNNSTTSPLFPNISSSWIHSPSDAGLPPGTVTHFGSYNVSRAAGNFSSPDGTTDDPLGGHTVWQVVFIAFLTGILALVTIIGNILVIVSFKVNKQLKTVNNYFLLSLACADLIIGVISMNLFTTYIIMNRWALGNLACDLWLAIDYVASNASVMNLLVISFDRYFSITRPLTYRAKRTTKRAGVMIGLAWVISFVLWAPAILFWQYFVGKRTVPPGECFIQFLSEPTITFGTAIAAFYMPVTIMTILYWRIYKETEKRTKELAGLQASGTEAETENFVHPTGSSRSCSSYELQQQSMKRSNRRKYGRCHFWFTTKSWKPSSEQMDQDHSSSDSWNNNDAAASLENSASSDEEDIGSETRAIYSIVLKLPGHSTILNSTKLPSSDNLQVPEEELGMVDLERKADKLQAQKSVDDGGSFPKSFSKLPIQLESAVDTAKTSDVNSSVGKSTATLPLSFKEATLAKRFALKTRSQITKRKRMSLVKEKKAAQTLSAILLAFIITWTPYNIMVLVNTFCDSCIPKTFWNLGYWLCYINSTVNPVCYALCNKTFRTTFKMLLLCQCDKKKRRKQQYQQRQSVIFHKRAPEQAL

Chain of D(1B) dopamine receptor (P21918 whole entry): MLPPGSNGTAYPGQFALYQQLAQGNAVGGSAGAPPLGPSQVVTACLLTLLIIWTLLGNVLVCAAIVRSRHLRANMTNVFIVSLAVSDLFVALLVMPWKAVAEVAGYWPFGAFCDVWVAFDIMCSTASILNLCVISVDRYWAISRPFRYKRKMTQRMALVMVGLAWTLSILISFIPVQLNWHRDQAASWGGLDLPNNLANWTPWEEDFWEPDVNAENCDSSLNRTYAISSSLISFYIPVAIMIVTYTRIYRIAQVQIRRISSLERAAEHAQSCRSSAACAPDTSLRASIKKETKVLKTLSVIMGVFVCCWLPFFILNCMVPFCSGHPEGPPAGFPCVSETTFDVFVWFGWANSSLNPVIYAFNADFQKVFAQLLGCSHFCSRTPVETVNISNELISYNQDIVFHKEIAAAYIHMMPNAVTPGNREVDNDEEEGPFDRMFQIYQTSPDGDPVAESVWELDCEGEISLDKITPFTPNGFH
Chain of Sigma non-opioid intracellular receptor 1 (Q99720 whole entry): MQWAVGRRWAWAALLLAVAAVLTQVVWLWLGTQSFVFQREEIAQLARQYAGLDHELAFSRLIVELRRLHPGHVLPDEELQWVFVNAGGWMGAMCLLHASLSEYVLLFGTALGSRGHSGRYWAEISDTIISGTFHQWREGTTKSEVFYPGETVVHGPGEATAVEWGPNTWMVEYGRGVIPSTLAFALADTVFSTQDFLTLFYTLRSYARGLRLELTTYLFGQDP
Chain of D(3) dopamine receptor (P35462 whole entry): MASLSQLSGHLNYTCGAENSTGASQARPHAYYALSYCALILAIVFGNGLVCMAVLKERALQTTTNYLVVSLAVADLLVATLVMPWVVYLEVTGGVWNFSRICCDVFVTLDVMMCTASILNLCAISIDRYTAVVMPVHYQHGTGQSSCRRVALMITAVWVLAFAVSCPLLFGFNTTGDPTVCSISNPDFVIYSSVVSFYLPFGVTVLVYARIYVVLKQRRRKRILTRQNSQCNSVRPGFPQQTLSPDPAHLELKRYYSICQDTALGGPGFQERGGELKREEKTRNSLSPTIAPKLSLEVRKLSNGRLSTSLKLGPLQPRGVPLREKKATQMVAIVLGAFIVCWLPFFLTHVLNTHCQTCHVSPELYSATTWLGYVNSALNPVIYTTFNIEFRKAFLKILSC
Chain of Beta-3 adrenergic receptor (P13945 whole entry, looked up): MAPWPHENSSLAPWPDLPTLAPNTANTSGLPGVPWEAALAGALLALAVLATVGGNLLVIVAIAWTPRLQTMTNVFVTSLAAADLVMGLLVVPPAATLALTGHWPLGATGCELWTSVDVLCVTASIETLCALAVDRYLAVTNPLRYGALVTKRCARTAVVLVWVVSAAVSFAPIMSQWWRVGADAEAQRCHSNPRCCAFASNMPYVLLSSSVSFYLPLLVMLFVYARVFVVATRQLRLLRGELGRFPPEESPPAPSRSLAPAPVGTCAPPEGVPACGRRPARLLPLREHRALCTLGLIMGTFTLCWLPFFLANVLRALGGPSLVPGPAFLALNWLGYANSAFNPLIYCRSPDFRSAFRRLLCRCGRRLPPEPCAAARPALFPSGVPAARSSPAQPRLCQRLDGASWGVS

| Structure (SMILES) | Ki (D(3) dopamine receptor) [µM] | Ki (D(1B) dopamine receptor) [µM] | Ki ([1]; read-out: Ki) [nM] | inhibition [2] [%] | inhibition [3] [%] | inhibition [4] [%] | inhibition [5] [%] | inhibition [6] [%] | Ki ([1]; read-out: pKi (converted)) [nM] |
| --- | --- | --- | --- | --- | --- | --- | --- | --- | --- |
| COc1cc(OC)c2c(c1)OC[C@@]1(C)NCC[C@@H]21 (racemic) | > 10 | > 10 | 44 | < 50 | < 50 | < 50 | < 50 | < 50 | – |
| C[C@@]12CN(c3ccccc3)c3ccccc3[C@@H]1CCN2 (racemic) | – | > 10 | – | – | – | – | – | – | – |
| CC[C@H]1c2cc(OC)ccc2CC[C@@]1(C)N (racemic) | > 10 | > 10 | – | < 50 | < 50 | < 50 | < 50 | < 50 | 126 |
| CC[C@H]1c2cc(C)ccc2OC[C@@]1(C)N (racemic) | > 10 | > 10 | – | < 50 | < 50 | < 50 | < 50 | < 50 | 1000 |
| CC[C@H]1c2ccccc2N(c2ccccc2)C[C@@]1(C)N (racemic) | – | > 10 | – | – | – | – | – | – | 316 |
